Data taken from ChEMBL document CHEMBL1157207, “Synthesis of 3,5-bis(2-indolyl)pyridine and 3-[(2-indolyl)-5-phenyl]pyridine derivatives as CDK inhibitors and cytotoxic agents” (Bioorg Med Chem, 2008).

How the values were obtained:
[1] = Inhibition of pig brain GSK3alpha/beta; parameters: species or system Sus scrofa
Summary of the method: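 GSK-3α/β purified from porcine brain, diluted 1/100 in 1 mg/ml BSA, 10 mM DTT. Assayed in buffer A (pH 7.5, with heparin) with GS-1 peptide (5 µl of 40 µM) as substrate and 15 µM [γ-33P]ATP, 30 µl final, 30 min at 30 °C. Detection by P81 phosphocellulose paper binding, phosphoric acid washes, scintillation counting. IC50 averaged from two experiments; DMSO controls.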

CCRF-CEM = experiment: Cytotoxicity against human CEM cells; type: functional, cell-based
Summary of the method: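 CEM human leukaemia cells kept in RPMI 1640 with 10% FBS, 2 mM glutamine, penicillin/streptomycin, 37 °C, 5% CO2. Exponentially growing cells seeded at 2×10^4 per well with various drug concentrations, 72 h at 37 °C; tetrazolium dye (CellTiter 96 AQueous One) then added for 2 h, absorbance read at 492 nm. IC50 averaged from two experiments.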

[2] = Inhibition of starfish CDK1/cyclin B; parameters: species or system Marthasterias glacialis
Summary of the method: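 CDK1/cyclin B taken from M-phase starfish (Marthasterias glacialis) oocytes and affinity-purified on p9CKShs1-sepharose beads, eluted with free p9CKShs1. Assayed in buffer C with 1 mg/ml histone H1 and 15 µM [γ-33P]ATP, 30 µl final, 10 min at 30 °C. Detection by P81 phosphocellulose paper binding and scintillation counting. IC50 averaged from two experiments.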

[3] = Inhibition of recombinant CDK5/p25 expressed in Escherichia coli
Summary of the method: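 Recombinant CDK5 and p25 expressed in E. coli as GST fusions, purified on glutathione-agarose and mixed in equal amounts. Assayed in buffer C with 1 mg/ml histone H1 and 15 µM [γ-33P]ATP, 30 µl final, 10 min at 30 °C. Detection by P81 phosphocellulose paper binding and scintillation counting. IC50 averaged from two experiments.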

Row | SMILES | IC50 [1] | IC50 (CCRF-CEM) | IC50 [2] | IC50 [3]
1 | CN(C)CCCOc1ccc(-c2cncc(-c3cc4cc(O)ccc4n3CCCN(C)C)c2)cc1 | > 10 µM | 12.7 µM | > 10 µM | 
2 | CN(C)CCOc1ccc(-c2cncc(-c3cc4cc(O)ccc4[nH]3)c2)cc1 | 4.6 µM | 12.3 µM | 3.6 µM | 6.7 µM
3 | CN(C)CCOc1ccc(-c2cncc(-c3cc4ccccc4[nH]3)c2)cc1 | 4.8 µM | 9.02 µM | 2.5 µM | 3.1 µM
4 | CN(C)CCCOc1ccc(-c2cncc(-c3cc4ccccc4[nH]3)c2)cc1 | 31 µM | 5.4 µM | 0.9 µM | 1 µM
5 | CN(C)CCCn1c(-c2cncc(-c3cc4cc(O)ccc4n3CCCN(C)C)c2)cc2cc(O)ccc21 | > 10 µM | 11.1 µM | > 10 µM | 
6 | CN(C)CCOc1ccc(-c2cncc(-c3cc4ccccc4n3CCN(C)C)c2)cc1 | > 10 µM | 7.97 µM | > 10 µM | 
7 | CN(C)CCn1c(-c2cncc(-c3cc4cc(O)ccc4n3CCN(C)C)c2)cc2cc(O)ccc21 | > 10 µM | 14.8 µM | > 10 µM | 
8 | CN(C)CCn1c(-c2cncc(-c3cc4cc(O)ccc4[nH]3)c2)cc2cc(O)ccc21 | > 10 µM | 5.76 µM | > 10 µM | 
9 | CN(C)CCOc1ccc(-c2cncc(-c3cc4cc(O)ccc4n3CCN(C)C)c2)cc1 | > 10 µM | 31.9 µM | > 10 µM | 
10 | Oc1ccc(-c2cncc(-c3cc4ccccc4[nH]3)c2)cc1 | > 100 µM | 4.67 µM | 0.7 µM | 0.9 µM
11 | Oc1ccc2[nH]c(-c3cncc(-c4cc5cc(O)ccc5[nH]4)c3)cc2c1 | 30 µM | 7.99 µM | 0.54 µM | 1.2 µM
12 | Oc1ccc(-c2cncc(-c3cc4cc(O)ccc4[nH]3)c2)cc1 | 40 µM | 14.5 µM | 0.31 µM | 1.5 µM
13 | CN(C)CCCOc1ccc(-c2cncc(-c3cc4ccccc4n3CCCN(C)C)c2)cc1 | > 10 µM | 4.19 µM | > 10 µM | 
14 | CN(C)CCCn1c(-c2cncc(-c3cc4cc(O)ccc4[nH]3)c2)cc2cc(O)ccc21 | > 10 µM | 14.2 µM | > 10 µM | 
15 | CN(C)CCCOc1ccc(-c2cncc(-c3cc4cc(O)ccc4[nH]3)c2)cc1 | 3.8 µM | 5.35 µM | 1.9 µM | 5 µM
